# Experimental data reported in article PMC5615155 (Toxicology Reports, 2017).
# Where “and” joins values, the source holds several entries; their conditions need not be identical. Identical values can stand only once. Entries after “also recorded” stand apart in the source; their conditions may differ.
# Key:
# E. coli strain WP2 uvrA = experiment: bacterial reverse mutation test; assay type: cell-based; settings: 100–5000 μg/plate, plate incorporation, ±S9
# In short: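 GLP plate-incorporation Ames test per OECD 471 with S. typhimurium TA98, TA100, TA1535, TA1537 and E. coli WP2 uvrA, ± Aroclor 1254-induced male rat liver S9. An initial toxicity-mutation phase (1.5–5000 μg/plate) set the range for the confirmatory assay at 100, 333, 1000, 3333 and 5000 μg/plate. Negative and positive controls were included. Toxicity and precipitate were noted.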
# CYP2D6 = CYP2D6 (Homo sapiens, UniProt P10635); experiment: CYP inhibition, spectrofluorimetric; assay type: biochemical; settings: recombinant human CYP2D6 expressed in insect Sf9 cells
# Chain of CYP2D6 (P10635 whole entry, canonical isoform): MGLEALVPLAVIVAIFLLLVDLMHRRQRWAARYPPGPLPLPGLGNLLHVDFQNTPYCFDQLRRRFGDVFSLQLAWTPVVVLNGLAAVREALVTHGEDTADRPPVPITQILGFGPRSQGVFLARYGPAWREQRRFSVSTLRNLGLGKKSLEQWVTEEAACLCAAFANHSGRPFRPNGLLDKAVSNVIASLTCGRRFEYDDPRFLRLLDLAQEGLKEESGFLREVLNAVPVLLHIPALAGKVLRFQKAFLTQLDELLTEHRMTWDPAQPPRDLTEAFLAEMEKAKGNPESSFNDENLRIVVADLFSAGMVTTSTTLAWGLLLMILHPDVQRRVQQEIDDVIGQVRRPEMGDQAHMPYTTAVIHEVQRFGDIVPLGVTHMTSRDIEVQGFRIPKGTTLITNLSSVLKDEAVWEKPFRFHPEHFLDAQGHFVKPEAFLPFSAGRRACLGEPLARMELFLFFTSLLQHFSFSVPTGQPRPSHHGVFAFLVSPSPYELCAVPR
# In short: (§1)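 Inhibition was assayed with recombinant human CYP isoforms expressed in insect Sf9 cells. Turnover of spectrofluorimetric substrates was read by fluorescence. Test compound was tested at a single concentration of 10 μM.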
# [1] = excretion in feces and urine; assay type: in vivo, Sprague-Dawley rats
# CYP2C9 = CYP2C9 (Homo sapiens, UniProt P11712); experiment: CYP inhibition, spectrofluorimetric; assay type: biochemical; settings: recombinant human CYP2C9 expressed in insect Sf9 cells
# Chain of CYP2C9 (P11712 whole entry): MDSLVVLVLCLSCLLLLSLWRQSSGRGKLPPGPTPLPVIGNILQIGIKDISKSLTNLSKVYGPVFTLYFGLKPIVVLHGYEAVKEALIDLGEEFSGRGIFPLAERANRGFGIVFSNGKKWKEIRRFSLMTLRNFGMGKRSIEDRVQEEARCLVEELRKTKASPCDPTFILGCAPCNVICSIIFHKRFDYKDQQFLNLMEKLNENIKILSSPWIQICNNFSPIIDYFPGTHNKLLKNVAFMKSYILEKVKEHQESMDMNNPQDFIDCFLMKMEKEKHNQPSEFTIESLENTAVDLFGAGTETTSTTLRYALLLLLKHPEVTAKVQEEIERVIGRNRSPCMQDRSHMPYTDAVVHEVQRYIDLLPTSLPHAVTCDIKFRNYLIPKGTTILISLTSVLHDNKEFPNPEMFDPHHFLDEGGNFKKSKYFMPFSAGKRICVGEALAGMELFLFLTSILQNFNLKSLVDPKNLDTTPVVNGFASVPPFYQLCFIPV
# In short: as §1
# CYP1A2 = molecular target: T1, CYP1A2 (Homo sapiens, UniProt P05177); experiment: CYP inhibition, spectrofluorimetric; assay type: biochemical; settings: recombinant human CYP1A2 expressed in insect Sf9 cells
# T1 sequence (P05177 1-516): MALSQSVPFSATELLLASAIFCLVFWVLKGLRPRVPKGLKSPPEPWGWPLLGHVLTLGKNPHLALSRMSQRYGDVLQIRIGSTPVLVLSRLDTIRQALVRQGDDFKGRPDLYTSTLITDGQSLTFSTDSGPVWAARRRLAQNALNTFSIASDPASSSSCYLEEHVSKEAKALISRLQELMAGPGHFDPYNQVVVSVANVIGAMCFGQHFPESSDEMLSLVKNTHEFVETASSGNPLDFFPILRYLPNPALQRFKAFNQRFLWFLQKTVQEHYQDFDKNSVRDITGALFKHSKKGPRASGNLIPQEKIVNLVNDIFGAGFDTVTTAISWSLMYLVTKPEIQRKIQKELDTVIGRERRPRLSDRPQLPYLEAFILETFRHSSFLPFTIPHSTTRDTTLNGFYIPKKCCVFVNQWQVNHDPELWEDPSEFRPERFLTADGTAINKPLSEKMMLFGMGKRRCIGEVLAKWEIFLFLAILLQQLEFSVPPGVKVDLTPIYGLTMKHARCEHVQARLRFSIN
# In short: as §1
# [2] = test system: 68 receptor binding assays for GPCRs, ion channels, nuclear receptors, transporters; experiment: receptor lead profiling panel; settings: 10 μM
# [3] = in vitro microsomal metabolism; assay type: in vitro ADME, human; settings: 10 μM, 0.5 mg/mL, +NADPH, 120 min
# [4] = 13-week dietary toxicity study; assay type: in vivo, CD [Crl:CD(SD)] rats
# [5] = 140 mg/kg bw/day females, p < 0.05
structure (smiles),measurement,setting,value
"Cc1cc(C(=O)NC(C)(C)COc2cccc3c2C(N)=NS(=O)(=O)N3)cc(C)n1 [S2218, N-(1-((4-amino-2,2-dioxido-1H-benzo[c][1,2,6]thiadiazin-5-yl)oxy)-2-methylpropan-2-yl)-2,6-dimethylisonicotinamide]","Reverse mutation (in vitro), result",E. coli strain WP2 uvrA,not mutagenic; also recorded: Negative
same,inhibition at 10 μM,CYP2D6,≤ 7%
same,% Recovery of S2218,"[1]; feces + urine, female, 0–72 h",90.0% and 90.0 ± 7.5%
same,% Recovery of S2218,"[1]; feces + urine, male, 0–72 h",82.1% and 82.1 ± 15.4%
same,% Recovery of S2218,"[1]; feces + urine, overall (M+F), 0–72 h",86.07%
same,% Recovery of S2218,"[1]; feces, female, 0–24 h",82.19% and 82.19 ± 10.89%
same,% Recovery of S2218,"[1]; feces, female, 0–72 h",89.79% and 89.79 ± 7.63%
same,% Recovery of S2218,"[1]; feces, female, 24–48 h",7.504 ± 6.517%
same,% Recovery of S2218,"[1]; feces, female, 48–72 h",0.152 ± 0.062%
same,% Recovery of S2218,"[1]; feces, male, 0–24 h, S8069 10 mg/kg bw oral",76.68% and 76.68 ± 13.82%
same,% Recovery of S2218,"[1]; feces, male, 0–72 h",82.08% and 82.08 ± 15.35%
same,% Recovery of S2218,"[1]; feces, male, 24–48 h",5.247 ± 4.432%
same,% Recovery of S2218,"[1]; feces, male, 48–72 h",0.298 ± 0.225%
same,% Recovery of S2218,"[1]; urine, female, 0–24 h",0.202 ± 0.216%
same,% Recovery of S2218,"[1]; urine, female, 0–72 h",0.230% and 0.230 ± 0.252%
same,% Recovery of S2218,"[1]; urine, female, 24–48 h",0.020 ± 0.027%
same,% Recovery of S2218,"[1]; urine, female, 48–72 h",0.008 ± 0.010%
same,% Recovery of S2218,"[1]; urine, male, 0–24 h",0.036 ± 0.025%
same,% Recovery of S2218,"[1]; urine, male, 0–72 h",0.044% and 0.044 ± 0.022%
same,% Recovery of S2218,"[1]; urine, male, 24–48 h",0.007 ± 0.004%
same,% Recovery of S2218,"[1]; urine, male, 48–72 h",0.001 ± 0.001%
same,% Recovery of S2218,"[1]; urine, overall (M+F), 0–72 h",0.137%
same,inhibition at 10 μM,CYP2C9,≤ 7%
same,inhibition at 10 μM,CYP1A2,≤ 7%
same,inhibition or stimulation in lead profiling receptor screen,[2],< 50%
same,% MS (EIC) peak area of parent relative to time 0,[3],98.4 ± 0.4%
Cc1cc(C(=O)NC(C)(C)COc2cccc3c2C(N)=NS(=O)(=O)N3)cc(C)n1.O=S(=O)(O)O [S8069],pituitary/brain weight decrease vs control,"[4]; 140 mg/kg bw/day females, p < 0.01",17.7%
same,kidney/brain weight decrease vs control,[4]; [5],8.1%
same,liver/brain weight decrease vs control,[4]; [5],9.8%
same,pituitary gland mean absolute weight decrease vs control,[4]; [5],15.1%
same,pituitary/body weight decrease vs control,[4]; [5],14.6%
same,brain weight increase relative to control,"[4]; 140 mg/kg bw/day females, p > 0.05",3.4%
same,Findings,"[4]; 30, 70, 140 mg/kg bw/day food ad-mix",No test-article related findings
same,margin of safety (NOAEL 140 mg/kg bw/day vs PADI 47 μg/kg bw/day),"[4]; rat, in vivo",> 2975 fold
